# Measured values taken from ChEMBL document CHEMBL5257161, “Mycobacterium tuberculosis CitA activity is modulated by cysteine oxidation and pyruvate binding” (RSC Med Chem, 2023).
# How the values were obtained:
# [1] = molecular target: T1, Putative citrate synthase 2 (Mycobacterium tuberculosis) (UniProt P9WPD3); test: Binding affinity to Mycobacterium tuberculosis wild type CitA expressed in Escherichia coli cells assessed as change in melting temperature by thermal shift assay
# T1 sequence (whole entry): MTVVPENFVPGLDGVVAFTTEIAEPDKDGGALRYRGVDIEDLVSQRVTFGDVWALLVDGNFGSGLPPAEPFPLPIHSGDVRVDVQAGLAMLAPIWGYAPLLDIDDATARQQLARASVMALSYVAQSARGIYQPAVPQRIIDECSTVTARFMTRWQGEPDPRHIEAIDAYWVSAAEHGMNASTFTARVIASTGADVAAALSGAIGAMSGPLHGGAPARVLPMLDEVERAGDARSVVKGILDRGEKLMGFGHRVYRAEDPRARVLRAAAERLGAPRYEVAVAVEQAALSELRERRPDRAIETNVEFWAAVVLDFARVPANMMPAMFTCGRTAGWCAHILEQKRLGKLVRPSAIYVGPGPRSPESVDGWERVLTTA
# Procedure, shortened: (§1)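 Thermal shift used 25 μM purified protein in 50 mM Tris pH 8.0 with 2 mM ligand (sodium pyruvate, OAA, or both), plus Protein Thermal Shift dye at 2X final. ΔTm was taken from the melt-curve derivative relative to protein without ligand.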
# [2] = molecular target: T1, Putative citrate synthase 2 (Mycobacterium tuberculosis); test: Binding affinity to Mycobacterium tuberculosis wild type CitA expressed in Escherichia coli cells assessed as change in melting temperature in presence of oxaloacetate by thermal shift assay; procedure, shortened: as §1
# [3] = molecular target: T1, Putative citrate synthase 2 (Mycobacterium tuberculosis); test: Inhibition of Mycobacterium tuberculosis wild type CitA expressed in Escherichia coli cells by UV spectrophotometric based analysis
# Procedure, shortened: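 Michael acceptor compounds were added directly to the DTNB/OAA/AcCoA reaction with 10 nM CitA in 50 mM Tris pH 8.0 at 25 °C, read at 412 nm. The screen used 20 μM compound. Dose–response data were fitted to the Hill equation for apparent IC50. A control measured how fast the compounds react with reaction components.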
# [4] = molecular target: T1, Putative citrate synthase 2 (Mycobacterium tuberculosis); test: Binding affinity to Mycobacterium tuberculosis wild type CitA expressed in Escherichia coli cells assessed as change in melting temperature in presence of pyruvate by thermal shift assay; procedure, shortened: as §1
SMILES,ΔTm [1] [°C],ΔTm [2] [°C],Activity [3],ΔTm [4] [°C]
O=CC(=O)O,0.1,–,–,–
CC(=O)C(=O)O,2.31,12.3,Dose-Dependent Effect,–
O=C(O)CC(=O)C(=O)O,11.2,–,–,12.3
O=C(O)CO,0.15,–,–,–
CC(=O)CC(=O)O,0.19,–,–,–
